# Measurements reported in ChEMBL document CHEMBL4765343, “Design and synthesis of novel SCM-198 analogs as cardioprotective agents: Structure-activity relationship studies and biological evaluations” (Eur J Med Chem, 2020).
# Active and inactive are the calls of the source. The rule behind the calls is not given here.
# How the values were obtained:
# H9c2 [1] = assay: Antioxidant activity in rat H9c2 cells assessed as protection against H2O2-induced hypoxic injury by measuring cell viability at 1 uM preincubated for 4 hrs followed by H2O2 stimulation for 1 hr by MTT assay relative to control; assay type: functional
# How it was run: (§1)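 H9c2 cells at 1 × 10^5 cells/mL, 100 μL per well in triplicate, left 18 h. Compound diluted in DMSO; DMSO alone as negative control. 4 h pretreatment, then 400 nM H2O2 for 1 h. Medium removed and MTT added for 2-4 h, formazan dissolved in DMSO, absorbance at 570 nm. Medium-only wells gave the blank.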
# H9c2 [2] = assay: Antioxidant activity in rat H9c2 cells assessed as protection against H2O2-induced hypoxic injury by measuring cell viability at 10 uM preincubated for 4 hrs followed by H2O2 stimulation for 1 hr by MTT assay relative to control; assay type: functional; how it was run: as §1
# H9c2 [3] = assay: Antioxidant activity in rat H9c2 cells assessed as protection against H2O2-induced hypoxic injury by measuring cell viability preincubated for 4 hrs followed by H2O2 stimulation for 1 hr by MTT assay relative to control; assay type: functional; conditions: time 5 hrs, read-out: ED50 (the source's name)
# How it was run: (§2)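 ED50 taken from log dose against % viability. Viability also reported at the EC50 concentration. Means ± SEM from three independent experiments.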
# H9c2 [4] = assay: Antioxidant activity in rat H9c2 cells assessed as protection against H2O2-induced hypoxic injury by measuring cell viability at ED50 concentration preincubated for 4 hrs followed by H2O2 stimulation for 1 hr by MTT assay relative to control; assay type: functional; conditions: time 5 hrs; how it was run: as §2
# H9c2 [5] = assay: Cytoprotective activity against H2O2-induced injury in rat H9c2 cells assessed as reduction in LDH release at 1 uM preincubated for 4 hrs followed by H2O2 stimulation for 1 hr by LDH assay; assay type: functional, cell-based; conditions: time 5.0 hrs
# How it was run: (§3)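 Cells at 5 × 10^4 per well in triplicate, 18 h, then 4 h compound and 1 h H2O2. Model wells had H2O2 without compound; controls had DMSO. 50 μL medium mixed with 2X LDH assay buffer, kept in the dark at 22-25 °C for 10-30 min, read at 490-520 nm. Activity blank-subtracted, normalised to BCA protein of the lysed cells, and expressed relative to model wells.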
# H9c2 [6] = assay: Anti-oxidative effect in rat H9c2 cells assessed as reduction in H2O2-induced MnSOD activity at 10 uM preincubated for 4 hrs followed by H2O2 stimulation for 1 hr by WST-8 assay; assay type: functional, cell-based; conditions: time 5.0 hrs
# How it was run: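 H9c2 cells (ATCC) grown in high-glucose DMEM with 10% FBS at 37 °C, 5% CO2, used at 80-90% confluence and serum-starved 12 h. Compound given 4 h, then medium replaced by DMEM with 500 nM H2O2 for 1 h. Lysate spun 15,000g for 15 min. Cu/Zn SOD blocked with 1 mmol/L KCN, MnSOD read by WST-8 kit, expressed as U/mg protein.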
# H9c2 [7] = assay: Antiapoptotic activity in rat H9c2 cells assessed as restoration of H2O2-induced bcl-2 downregulation at 1 uM preincubated for 4 hrs followed by H2O2 stimulation for 1 hr by Western blotting analysis; assay type: functional, cell-based; conditions: time 5.0 hrs
# How it was run: (§4)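 Serum-starved (12 h) H9c2 cells were pretreated 4 h, then exposed to 500 nM H2O2 in DMEM for 1 h. Lysis on ice with protease/phosphatase inhibitors, then 13,000 g at 4 °C for 15 min. 20 μg protein run on 8-12% SDS-PAGE and blotted to PVDF. Probed overnight at 4 °C for caspase-3, pro-caspase-3, Bcl-2 and GAPDH, with chemiluminescent detection.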
# H9c2 [8] = assay: Antiapoptotic activity in rat H9c2 cells assessed as reduction in H2O2-induced caspase-3 activation at 1 uM preincubated for 4 hrs followed by H2O2 stimulation for 1 hr by Western blotting analysis; assay type: functional, cell-based; conditions: time 5.0 hrs; how it was run: as §4
# H9c2 [9] = assay: Antiapoptotic activity in rat H9c2 cells assessed as reduction in H2O2-induced mitochondrial membrane potential loss at 1 uM preincubated for 4 hrs followed by H2O2 stimulation for 1 hr by JC1 staining based fluorescence microscopic analysis; assay type: functional, cell-based; conditions: time 5.0 hrs
# How it was run: (§5)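 Pretreatment 4 h before 400 nM H2O2. Cells washed in cold PBS pH 7.4 and loaded with 0.5 μg/mL JC-1 for 40 min at 37 °C, washed, then viewed at once by fluorescence microscopy. Monomer read at ex 490/em 535 nm, aggregate at ex 525/em 600 nm. Ratio taken from three independent fields per group, mean ± SD.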
# [10] = Toxicity in C57BL/6J mouse assessed as loss of body weight at 5 mg/kg, ip administered for 7 consecutive days; assay type: organism-based; conditions: in vivo, 168 h, time 7 day
# [11] = Toxicity in C57BL/6J mouse assessed as diarrhea at 5 mg/kg, ip administered for 7 consecutive days; assay type: organism-based; conditions: in vivo, 168 h, time 7 day
# Mus musculus [12] = assay: Cardioprotective activity in C57BL/6J mouse model of LAD coronary artery ligation-induced acute myocardial infarction assessed as reduction in myocardial infarct size at 5 mg/kg, ip pretreated for 7 consecutive days followed by LAD coronary artery ligation after compound treatment for another 3 days by TTC staining based assay; assay type: functional, organism-based; conditions: time 10.0 day
# How it was run: (§6)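 Male/female not stated; 8-week C57BL/6J mice given daily ip doses in saline vehicle for 7 d, then permanent LAD ligation, with dosing continued 3 more days to sacrifice. Under isoflurane, hearts perfused with saline plus 40 mM KCl, cut into 4-5 transverse slices, stained with 1% TTC pH 7.4 at 37 °C for 20 min, formalin-fixed; infarct area by planimetry as % of LV area; N = 6-7 per group.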
# Mus musculus [13] = assay: Cardioprotective activity in C57BL/6J mouse model of LAD coronary artery ligation-induced acute myocardial infarction assessed as reduction in epimyocardium damage at 5 mg/kg, ip pretreated for 7 consecutive days followed by LAD coronary artery ligation after compound treatment for another 3 days by hematoxylin and eosin staining based assay; assay type: functional, organism-based; conditions: time 10.0 day
# How it was run: (§7)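 Eight-week C57BL/6J mice received 5 mg/kg/day i.p. (saline vehicle) for 7 days before permanent LAD ligation, then 3 further days. Paraffin heart sections deparaffinised, stained with hematoxylin 10 min, differentiated in 0.1% HCl, counterstained with eosin 3-5 min, then examined by light microscopy.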
# Mus musculus [14] = assay: Cardioprotective activity in C57BL/6J mouse model of LAD coronary artery ligation-induced acute myocardial infarction assessed as reduction in apoptosis of cardiomyocytes at 5 mg/kg, ip pretreated for 7 consecutive days followed by LAD coronary artery ligation after compound treatment for another 3 days by TUNEL staining based assay; assay type: functional, organism-based; conditions: time 10.0 day
# How it was run: (§8)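 C57BL/6J mice, 8 weeks old, given compound i.p. in saline vehicle daily for 7 days, then permanent LAD ligation with body temperature held at 37 °C. Dosing continued 3 more days until sacrifice. Sections treated with proteinase K, then TdT reaction 30 min at 37 °C and DAPI counterstain. TUNEL-positive nuclei in border area counted as % of DAPI nuclei, N = 4 per group.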
# Mus musculus [15] = assay: Cardioprotective activity in C57BL/6J mouse model of LAD coronary artery ligation-induced acute myocardial infarction assessed as reduction in cardiomyocytes damage at 5 mg/kg, ip pretreated for 7 consecutive days followed by LAD coronary artery ligation after compound treatment for another 3 days by hematoxylin and eosin staining based assay; assay type: functional, organism-based; conditions: time 10.0 day; how it was run: as §7
# [16] = AUClast in Sprague-Dawley rat at 1 mg/kg, iv measured upto 24 hrs by LC-MS/MS analysis; assay type: ADME, organism-based; design: route intravenous, dose 1 mg/kg, time <=24; conditions: in vivo
# How it was run: (§9)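 Male Sprague-Dawley rats, fasted, N = 3, given a single 1 mg/kg intravenous dose. Plasma separated by centrifugation and drug quantified by LC-MS/MS. Values reported as mean ± SD.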
# [17] = AUClast in Sprague-Dawley rat at 10 mg/kg, po measured upto 24 hrs by LC-MS/MS analysis; assay type: ADME, organism-based; design: route oral, dose 10 mg/kg, time <=24; conditions: in vivo
# How it was run: (§10)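 A single 10 mg/kg oral (i.g.) dose was given to male Sprague-Dawley rats, N = 3. Plasma was harvested by centrifugation and measured by LC-MS/MS. Values reported as mean ± SD.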
# [18] = AUCinfinity in Sprague-Dawley rat at 1 mg/kg, iv measured upto 24 hrs by LC-MS/MS analysis; assay type: ADME, organism-based; design: route intravenous, dose 1 mg/kg, time <=24; conditions: in vivo; how it was run: as §9
# [19] = AUCinfinity in Sprague-Dawley rat at 10 mg/kg, po measured upto 24 hrs by LC-MS/MS analysis; assay type: ADME, organism-based; design: route oral, dose 10 mg/kg, time <=24; conditions: in vivo; how it was run: as §10
# [20] = Cmax in Sprague-Dawley rat at 1 mg/kg, iv measured upto 24 hrs by LC-MS/MS analysis; assay type: ADME, organism-based; design: route intravenous, dose 1 mg/kg, time <=24; conditions: in vivo
# [21] = Cmax in Sprague-Dawley rat at 10 mg/kg, po measured upto 24 hrs by LC-MS/MS analysis; assay type: ADME, organism-based; design: route oral, dose 10 mg/kg, time <=24; conditions: in vivo
# [22] = Half life in Sprague-Dawley rat at 1 mg/kg, iv measured upto 24 hrs by LC-MS/MS analysis; assay type: ADME, organism-based; conditions: in vivo
# [23] = Half life in Sprague-Dawley rat at 10 mg/kg, po measured upto 24 hrs by LC-MS/MS analysis; assay type: ADME, organism-based; conditions: in vivo
# [24] = Apparent volume of distribution during terminal phase in Sprague-Dawley rat at 10 mg/kg, po measured upto 24 hrs by LC-MS/MS analysis; assay type: ADME, organism-based; conditions: in vivo, read-out: Vz/F
# [25] = Apparent clearance in Sprague-Dawley rat at 10 mg/kg, po measured upto 24 hrs by LC-MS/MS analysis; assay type: ADME, organism-based; conditions: in vivo
# [26] = Apparent volume of distribution during terminal phase in Sprague-Dawley rat at 1 mg/kg, iv measured upto 24 hrs by LC-MS/MS analysis; assay type: ADME, organism-based; conditions: in vivo
# [27] = Oral bioavailability in Sprague-Dawley rat at 10 mg/kg measured upto 24 hrs by LC-MS/MS analysis; assay type: ADME, organism-based; conditions: in vivo
# H9c2 [28] = assay: Cytoprotective activity against H2O2-induced injury in rat H9c2 cells assessed as reduction in LDH release at 10 uM preincubated for 4 hrs followed by H2O2 stimulation for 1 hr by LDH assay; assay type: functional, cell-based; conditions: time 5.0 hrs; how it was run: as §3
# H9c2 [29] = assay: Antiapoptotic activity in rat H9c2 cells assessed as restoration of H2O2-induced bcl-2 downregulation at 10 uM preincubated for 4 hrs followed by H2O2 stimulation for 1 hr by Western blotting analysis; assay type: functional, cell-based; conditions: time 5.0 hrs; how it was run: as §4
# H9c2 [30] = assay: Antiapoptotic activity in rat H9c2 cells assessed as reduction in H2O2-induced caspase-3 activation at 10 uM preincubated for 4 hrs followed by H2O2 stimulation for 1 hr by Western blotting analysis; assay type: functional, cell-based; conditions: time 5.0 hrs; how it was run: as §4
# H9c2 [31] = assay: Antiapoptotic activity in rat H9c2 cells assessed as reduction in H2O2-induced mitochondrial membrane potential loss at 10 uM preincubated for 4 hrs followed by H2O2 stimulation for 1 hr by JC1 staining based fluorescence microscopic analysis; assay type: functional, cell-based; conditions: time 5.0 hrs; how it was run: as §5
# Mus musculus [32] = assay: Cardioprotective activity in C57BL/6J mouse model of LAD coronary artery ligation-induced acute myocardial infarction assessed as reduction in myocardial infarct size at 10 mg/kg, ip pretreated for 7 consecutive days followed by LAD coronary artery ligation after compound treatment for another 3 days by TTC staining based assay; assay type: functional, organism-based; conditions: time 10.0 day; how it was run: as §6
# Mus musculus [33] = assay: Cardioprotective activity in C57BL/6J mouse model of LAD coronary artery ligation-induced acute myocardial infarction assessed as reduction in apoptosis of cardiomyocytes at 10 mg/kg, ip pretreated for 7 consecutive days followed by LAD coronary artery ligation after compound treatment for another 3 days by TUNEL staining based assay; assay type: functional, organism-based; conditions: time 10.0 day; how it was run: as §8
# [34] = Half life in po dosed Sprague-Dawley rat measured upto 24 hrs by LC-MS/MS analysis; assay type: ADME, organism-based; conditions: in vivo
# [35] = Oral bioavailability in Sprague-Dawley rat measured upto 24 hrs by LC-MS/MS analysis; assay type: ADME, organism-based; conditions: in vivo
structure (smiles),measurement,setting,value
COc1cccc(C(=O)OCCCCNC(=N)N)c1OC,Activity,H9c2 [1],69.3%
same,Activity,H9c2 [2],65.3%
same,EC50,H9c2 [3],142 nM
same,Activity,H9c2 [4],62.8%
same,Activity,H9c2 [5],Active
same,Activity,H9c2 [6],Active
same,Activity,H9c2 [7],Active
same,Activity,H9c2 [8],Active
same,Activity,H9c2 [9],Active
same,Activity,[10],Non-Toxic
same,Activity,[11],Non-Toxic
same,Activity,Mus musculus [12],Active
same,Activity,Mus musculus [13],Active
same,Activity,Mus musculus [14],Active
same,Activity,Mus musculus [15],Active
same,AUC(0-t) at 24 h,[16],882 ng·h/mL
same,AUC(0-t) at 24 h,[17],1630 ng·h/mL
same,AUC(0-inf),[18],895 ng·h/mL
same,AUC(0-inf),[19],1680 ng·h/mL
same,Cmax,[20],764 ng/mL
same,Cmax,[21],621 ng/mL
same,half-life,[22],97.8 min
same,half-life,[23],292 min
same,Vd/F,[24],43.7 L/kg
same,CL/F,[25],92.9 mL/min/kg
same,Vz/F,[26],3766 mL/kg
same,bioavailability,[27],18.5%
COc1cc(C(=O)OCCCCNC(=N)N)cc(OC)c1O [LEONURINE],Activity,H9c2 [1],52.4%
same,Activity,H9c2 [2],62.7%
same,EC50,H9c2 [3],192 nM
same,Activity,H9c2 [4],55.1%
same,Activity,H9c2 [28],inactive
same,Activity,H9c2 [6],Active
same,Activity,H9c2 [29],Active
same,Activity,H9c2 [30],Active
same,Activity,H9c2 [31],Active
same,Activity,Mus musculus [32],Active
same,Activity,Mus musculus [33],Active
same,half-life,[34],> 120 min
same,bioavailability,[35],1.78%
